In ChEMBL document CHEMBL1949540, “Dihydroagarofuran derivatives from the dried roots of Tripterygium wilfordii” (2012):
Calls of active or inactive are those of the source. The rule behind the calls is not given here.

These molecules were tested on Human alphaherpesvirus 2 (assay: Antiherpetic activity against HSV2 at 0.25 mg/ml by MTT assay).
Format: functional
In short: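 Anti-HSV2 test run by a previously reported method. Samples started at an initial concentration of 0.25 mg/mL and were assayed at several concentration levels. Four independent experiments were run at each level. Acyclovir was the positive control. The read-out was an MTT assay, with optical density measured on a multimode plate reader.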
With Nc1nc2c(ncn2COCCO)c(=O)[nH]1 [ACYCLOVIR] the inhibition at 250 µg/mL was 60.6%. CC1(C)O[C@]23[C@H](OC(=O)c4cccnc4)[C@H]1C[C@H](OC(=O)c1ccccc1)[C@]2(C)[C@@H](OC(=O)c1ccccc1)CC[C@]3(C)O [REGELIDINE] showed an inhibition at 250 µg/mL of 31.7%.

These molecules were tested on Human alphaherpesvirus 2 (assay: Antiherpetic activity against HSV2 at 0.5 mg/ml by MTT assay).
Format: functional
In short: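 Activity against HSV2 was assayed by a previously reported procedure. The initial concentration of test samples and of the acyclovir positive control was 0.5 mg/mL, and samples were tested at several concentration levels. Each level had four independent experiments. The end-point was an MTT assay read as optical density.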
With CC(=O)OC[C@]12[C@H](OC(C)=O)[C@H](OC(C)=O)[C@@H]3[C@@H](OC(C)=O)[C@@]14O[C@@]3(C)COC(=O)c1cccnc1CCC(C)(OC(C)=O)C(=O)O[C@@H]([C@H](OC(=O)c1ccoc1)[C@@H]2OC(C)=O)[C@]4(C)O (stereo not given in full) the inhibition was “inactive”. With CC(=O)OC[C@]12[C@H](OC(C)=O)[C@H](OC(C)=O)[C@@H]3[C@@H](OC(C)=O)[C@@]14O[C@@]3(C)COC(=O)c1cccnc1CC[C@H](C)C(=O)O[C@@H]([C@H](OC(C)=O)[C@@H]2OC(C)=O)[C@]4(C)O the inhibition was “inactive”. CC(=O)OC[C@]12[C@H](OC(C)=O)C(=O)[C@@H]3[C@@H](OC(C)=O)[C@@]14O[C@@]3(C)COC(=O)c1cccnc1CCC(C)(OC(C)=O)C(=O)O[C@@H]([C@H](OC(=O)c1ccoc1)[C@@H]2OC(C)=O)[C@]4(C)O (stereo not given in full) was tested, and the inhibition was “inactive”. With CC(=O)OC[C@]12[C@H](OC(C)=O)[C@H](OC(C)=O)[C@@H]3[C@@H](OC(C)=O)[C@@]14O[C@@]3(C)COC(=O)c1cccnc1CCC(C)(O)C(=O)O[C@@H]([C@H](O)[C@@H]2OC(C)=O)[C@]4(C)O (stereo not given in full) the inhibition was “inactive”. Nc1nc2c(ncn2COCCO)c(=O)[nH]1 [ACYCLOVIR] gave an inhibition at 500 µg/mL of 66.3%. In the case of CC(=O)OC[C@]12[C@H](OC(C)=O)[C@H](OC(C)=O)[C@@H]3[C@@H](OC(C)=O)[C@@]14O[C@@]3(C)COC(=O)c1cccnc1CCC(C)C(=O)O[C@@H]([C@H](OC(=O)c1ccccc1)[C@@H]2OC(C)=O)[C@]4(C)O (stereo not given in full), the inhibition is reported as “inactive”. For CC1(C)O[C@]23[C@H](OC(=O)c4cccnc4)[C@H]1C[C@H](OC(=O)/C=C/c1ccccc1)[C@]2(C)[C@@H](OC(=O)c1ccccc1)CC[C@]3(C)O, the inhibition was “inactive”. CC(=O)OC[C@]12[C@H](OC(C)=O)[C@H](OC(C)=O)[C@@H]3[C@@H](OC(C)=O)[C@@]14O[C@@]3(C)COC(=O)c1cccnc1CCC(C)(O)C(=O)O[C@@H]([C@H](OC(=O)c1ccco1)[C@@H]2OC(C)=O)[C@]4(C)O (stereo not given in full) was tested, and the inhibition was “inactive”. With CC(=O)OC[C@]12[C@H](OC(C)=O)[C@H](OC(C)=O)[C@@H]3[C@@H](OC(C)=O)[C@@]14O[C@@]3(C)COC(=O)c1cccnc1CCC(C)(OC(=O)c1ccoc1)C(=O)O[C@@H]([C@H](OC(=O)c1ccccc1)[C@@H]2OC(C)=O)[C@]4(C)O (stereo not given in full) the inhibition was “inactive”. With CC(=O)OC[C@]12[C@H](OC(C)=O)[C@H](OC(=O)c3ccccc3)[C@@H]3[C@@H](O)[C@@]14O[C@@]3(C)COC(=O)c1cccnc1CC[C@H](C)C(=O)O[C@@H]([C@H](OC(C)=O)[C@@H]2OC(C)=O)[C@]4(C)O the inhibition was “inactive”. With CC(=O)OC[C@]12[C@H](OC(C)=O)[C@H](OC(C)=O)[C@@H]3[C@@H](OC(=O)c4ccccc4)[C@@]14O[C@@]3(C)COC(=O)c1cccnc1C(C)C(C)C(=O)O[C@@H]([C@H](OC(C)=O)[C@@H]2OC(C)=O)[C@]4(C)O (stereo not given in full) the inhibition at 500 µg/mL was 22.3%. CC(=O)OC[C@]12[C@H](OC(C)=O)[C@H](OC(C)=O)[C@@H]3[C@@H](O)[C@@]14O[C@@]3(C)COC(=O)c1cccnc1C(C)C(C)C(=O)O[C@@H]([C@H](OC(C)=O)[C@@H]2OC(C)=O)[C@]4(C)O (stereo not given in full) was tested, and the inhibition was “inactive”. In the case of CC(=O)OC[C@]12[C@H](OC(C)=O)[C@H](OC(=O)c3cccnc3)[C@@H]3[C@@H](OC(C)=O)[C@@]14O[C@@]3(C)COC(=O)c1cnccc1C(C)C(C)C(=O)O[C@@H]([C@H](OC(C)=O)[C@@H]2OC(C)=O)[C@]4(C)O (stereo not given in full), the inhibition is reported as “inactive”. With CC(=O)OC[C@]12[C@H](OC(C)=O)[C@H](OC(C)=O)[C@@H]3[C@@H](OC(=O)c4ccccc4)[C@@]14O[C@@]3(C)COC(=O)c1cccnc1C(C)C(C)C(=O)O[C@@H]([C@H](OC(C)=O)[C@@H]2OC(=O)c1ccccc1)[C@]4(C)O (stereo not given in full) the inhibition was “inactive”. With CC(=O)OC[C@]12[C@H](OC(C)=O)[C@H](OC(C)=O)[C@@H]3[C@@H](OC(C)=O)[C@@]14O[C@@]3(C)COC(=O)c1cccnc1CCC(C)C(=O)O[C@@H]([C@H](OC(=O)c1ccco1)[C@@H]2OC(C)=O)[C@]4(C)O (stereo not given in full) the inhibition was “inactive”. With CC(=O)OC[C@]12[C@H](OC(C)=O)[C@H](OC(C)=O)[C@@H]3[C@@H](OC(C)=O)[C@@]14O[C@@]3(C)COC(=O)c1cccnc1C(C)C(C)C(=O)O[C@@H]([C@H](OC(C)=O)[C@@H]2OC(C)=O)[C@]4(C)O (stereo not given in full) the inhibition was “inactive”. For CC(=O)OC[C@]12[C@H](OC(C)=O)[C@H](OC(C)=O)[C@@H]3[C@@H](OC(C)=O)[C@@]14O[C@@]3(C)COC(=O)c1cnccc1C(C)C(C)C(=O)O[C@@H]([C@H](OC(C)=O)[C@@H]2OC(C)=O)[C@]4(C)O (stereo not given in full), the inhibition was “inactive”. With CC(=O)OC[C@]12[C@H](OC(C)=O)[C@H](OC(C)=O)[C@@H]3[C@@H](OC(C)=O)[C@@]14O[C@@]3(C)COC(=O)c1cccnc1CCC(C)(O)C(=O)O[C@@H]([C@H](OC(=O)c1ccccc1)[C@@H]2OC(C)=O)[C@]4(C)O (stereo not given in full) the inhibition was “inactive”.
